Experimental findings from ChEMBL document CHEMBL3243961, “Synthesis and biological activity of 8-arylergolines” (1977) are described below.

Each structure is given as a SMILES string. Active and inactive are the calls of the source. The calls are words filed in the database; no cut-off is given here.

Assay [1] is filed under the species Rattus norvegicus. The assay is described as follows: Oxytocic activity in rat uterus smooth muscle up to 10 ug/ml. The assay is classed as functional, tissue-based. To be noted: Muscle tissue.
Assay [2] relates to Rattus norvegicus. The experiment in a line: Antidepressant activity in rat assessed as antimuricidal activity at 0.625 mg/kg, ip. The assay is classed as functional, organism-based. Also noted: dose 0.625 mg/kg.
In assay [3] the target is T1, Adrenergic receptor alpha (Rattus norvegicus) (UniProt P15823+P23944+P43140+P22086+P19328+P22909). The experiment in a line: Blockade of alpha-adrenoceptor in rat aorta assessed as rightward shift in norepinephrine dose response curve. The assay is classed as tissue-based.
Assay [4] deals with Serotonin (5-HT) receptor (Rattus norvegicus) (UniProt P35563+P35365+P32305+P31388+Q9JJ16+P28564+P30994+Q62758+P08909+P14842+P30940+P35364+P19327+P28565). The experiment in a line: Inhibition of 5-HT receptor in rat stomach fundus relative to methysergide. The assay is classed as tissue-based.
Assay [5] has as its system Rattus norvegicus. The assay is described as follows: Antidepressant activity in rat assessed as antimuricidal activity at 5 mg/kg, ip. The format is functional, organism-based. Set-up: dose 5 mg/kg. A digest of the protocol: (§1)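 Rats screened in an antimuricidal (mouse-killing) test, used as a possible indicator of antidepressant activity.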
Assay [6] deals with Rattus norvegicus. The assay is described as follows: Decrease in prolactin level in rat serum at 1 mg, ip by radioimmunoassay. The format is functional. Put shortly:
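Rats received test compound ip at 1 mg per rat. Serum prolactin was then measured by radioimmunoassay, and the result was expressed as the percent drop in serum prolactin.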

Assay [7] deals with Rattus norvegicus. The experiment in a line: Decrease in prolactin level in rat serum at 10 ug, ip by radioimmunoassay. The assay is classed as functional.
Assay [8] deals with Rattus norvegicus. The experiment in a line: Antidepressant activity in rat assessed as antimuricidal activity at 10 mg/kg, ip. The assay is classed as functional, organism-based. Also noted: dose 10 mg/kg. A digest of the protocol:
as §1

Assay [9] addresses T1, Adrenergic receptor alpha (Rattus norvegicus). The experiment in a line: Blockade of alpha-adrenoceptor in rat aorta. The format is tissue-based.
Assay [10] relates to Rattus norvegicus. The experiment in a line: Antidepressant activity in rat assessed as antimuricidal activity at 20 mg/kg, ip. The format is functional, organism-based. Also noted: dose 20 mg/kg. Put shortly:
as §1

For `COc1ccc([C@H]2C=C3c4cccc5c4[C@@H](CN5)C[C@H]3N(C)C2)cc1`, the outcome in [1] was inactive. As for `CN1C[C@H](c2ccc3c(c2)OCO3)C=C2c3cccc4c3[C@@H](CN4)C[C@H]21`, in [1], the result was inactive. With `CN1CCC=C2c3cccc4[nH]cc(c34)CC21` (racemic), the result in assay [2] was Active.

As for `CN1C[C@H](c2ccccc2)C=C2c3cccc4[nH]cc(c34)C[C@H]21.O=C(O)/C=C\C(=O)O`, in [3], the fold change (FC) is 2. This compound showed a 5-HT antagonist potency relative to methysergide in assay [4] of 50%. Also, the outcome in assay [5] was Active. Further, the outcome in [1] was inactive. Besides, in [6], the “inhibition (INH)” value is reported as 71%.

`CN1CC(c2ccc(Cl)cc2)C=C2c3cccc4c3[C@@H](CN4)C[C@H]21` (stereo partly drawn): the outcome in [1] was inactive. Take `Cc1ccc([C@@H]2C=C3c4cccc5[nH]cc(c45)C[C@H]3N(C)C2)cc1`: the outcome in assay [1] was inactive.

Turning to `CC(C)[C@H]1C(=O)N2CCC[C@H]2[C@]2(O)O[C@](NC(=O)[C@@H]3C=C4c5cccc6[nH]cc(c56)C[C@H]4N(C)C3)(C(C)C)C(=O)N12` [ERGOCORNINE], the “inhibition (INH)” value in assay [7] was determined as 60%. Regarding `CN1C[C@@H](c2ccc3c(c2)OCO3)C=C2c3cccc4c3[C@@H](CN4)C[C@H]21`, in [1], the result was inactive. On to `COc1ccc([C@@H]2C=C3c4cccc5[nH]cc(c45)C[C@H]3N(C)C2)cc1.O=C(O)/C=C\C(=O)O`, for which, in [4], the 5-HT antagonist potency relative to methysergide was found to be 100%. The outcome in assay [8] was Active. For the same compound, the result in assay [1] was inactive. Besides, the inhibition entry in assay [9] is “Active”. The “inhibition (INH)” value in assay [6] is given as 81%. As to `CN1C[C@@H](c2ccccc2)C=C2c3cccc4c3[C@@H](CN4)C[C@H]21`, the result in assay [1] was inactive. Consider `CN1C[C@@H](c2ccccc2)C=C2c3cccc4[nH]cc(c34)C[C@H]21.O=C(O)/C=C\C(=O)O`, for which the outcome in assay [10] and in assay [1] was inactive. Besides, the 5-HT antagonist potency relative to methysergide in [4] was found to be 10%. The inhibition entry in assay [9] is “Active”. Moreover, the “inhibition (INH)” value in assay [6] stood at 88%. With `CN1C[C@H](c2ccc3c(c2)OCO3)C=C2c3cccc4[nH]cc(c34)C[C@H]21`, the fold change (FC) in assay [3] was determined as 2. In assay [4], the 5-HT antagonist potency relative to methysergide is 50%. Besides, the outcome in [8] was Active. Besides, the result in assay [1] was inactive. The inhibition result in assay [6] was “inactive”. For `CN1CC(c2ccc(O)cc2)C=C2c3cccc4c3[C@@H](CN4)C[C@H]21` (stereo partly drawn), in [1], the outcome was inactive. Same read-out and setting: with `Cc1ccc([C@H]2C=C3c4cccc5c4[C@@H](CN5)C[C@H]3N(C)C2)cc1` the entry was “inactive”. Turning to `CN1C[C@H](c2ccccc2)C=C2c3cccc4c3[C@@H](CN4)C[C@H]21`, in assay [1], the outcome was inactive. The same measure, in the same setting: the same measure for `COc1ccc([C@@H]2C=C3c4cccc5c4[C@@H](CN5)C[C@H]3N(C)C2)cc1`: “inactive”; for `Cc1ccc([C@@H]2C=C3c4cccc5c4[C@@H](CN5)C[C@H]3N(C)C2)cc1`: “inactive”.
